Source: ChEMBL document CHEMBL4138102, “Design, synthesis and evaluation of azaacridine derivatives as dual-target EGFR and Src kinase inhibitors for antitumor treatment” (Eur J Med Chem, 2017)

How the values were obtained:
[1] = tested on: K562; experiment: Antiproliferative activity against human K562 cells after 48 hrs by MTT assay; assay type: functional, cell-based; details: K562, 48 h
Summary of the method: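 K562 at 7×10⁵ cells mL^-1 seeded and held 12 h at 37 °C, 5% CO₂. Compound added in triplicate per concentration for 48 h. MTT (5 mg mL^-1 solution) added for 4 h at 37 °C, formazan dissolved in DMSO, absorbance read at 490 nm; IC₅₀ derived.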

[2] = tested on: A549; experiment: Antiproliferative activity against human A549 cells after 48 hrs by MTT assay; assay type: functional, cell-based; details: A549, 48 h
Summary of the method: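 A549 seeded at 5-7 × 10³ cells per well and incubated overnight at 37 °C, 5% CO₂. Medium then replaced with fresh medium holding graded compound concentrations or equal DMSO, 48 h. MTT (5 mg mL^-1 solution) added for 4 h, formazan dissolved in DMSO, absorbance read at 490 nm; IC₅₀ derived.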

[3] = biological target: Epidermal growth factor receptor (Homo sapiens) (UniProt P00533); experiment: Inhibition of EGFR (unknown origin) at 10 uM after 15 mins by luminescence assay relative to control
Summary of the method: (§1)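 Contract HTRF-format assay: enzyme, substrate, ATP and compound mixed in 50 mM HEPES/NaOH pH 7.0, 0.02% NaN₃, 0.01% BSA, 0.1 mM orthovanadate, 5 mM MgCl₂, 1 mM DTT. Incubated 15 min at room temperature with compound in 2.5% DMSO. Streptavidin-XL665 and TK antibody europium cryptate added in KF/EDTA buffer; signal read on EnVision; % inhibition computed.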

[4] = biological target: Epidermal growth factor receptor (Homo sapiens) (UniProt P00533); experiment: Inhibition of EGFR (unknown origin) at 1 uM after 15 mins by luminescence assay relative to control; summary of the method: as §1
[5] = tested on: A549; experiment: Downregulation of EGFR protein expression in human A549 cells after 48 hrs by Western blot analysis; assay type: functional, cell-based
Summary of the method: (§2)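 Cells exposed to 0, 0.1, 0.5 and 2.5 µM for 48 h, then lysed and protein quantified. Equal protein loads run on 10% SDS-PAGE, transferred to PVDF and probed for EGFR, p-EGFR, Src and p-Src with HRP secondaries and luminescence detection. Band density expressed as percentage of β-actin.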

[6] = biological target: Epidermal growth factor receptor (Homo sapiens) (UniProt P00533); experiment: Inhibition of EGFR phosphorylation in human A549 cells after 48 hrs by Western blot analysis; assay type: cell-based; summary of the method: as §2
[7] = tested on: A549; experiment: Downregulation of SRC protein expression in human A549 cells after 48 hrs by Western blot analysis; assay type: functional, cell-based; summary of the method: as §2
[8] = biological target: Proto-oncogene tyrosine-protein kinase Src (Homo sapiens) (UniProt P12931); experiment: Inhibition of SRC phosphorylation in human A549 cells after 48 hrs by Western blot analysis; assay type: cell-based; summary of the method: as §2
[9] = tested on: A549; experiment: Downregulation of EGFR protein expression in human A549 cells by measuring EGFR level up to 2.5 uM after 48 hrs by Western blot analysis (reference value: 48.02%); assay type: functional; summary of the method: as §2
[10] = biological target: Epidermal growth factor receptor (Homo sapiens) (UniProt P00533); experiment: Inhibition of EGFR phosphorylation in human A549 cells by measuring EGFR phosphorylated protein level up to 2.5 uM after 48 hrs by Western blot analysis (reference value: 50.21%); assay type: cell-based; design: scale not given: the % may be the effect or the level left; summary of the method: as §2
[11] = tested on: Calf thymus DNA; experiment: Binding affinity to calf thymus DNA by fluorescence titration method; assay type: nucleic-acid assay; details: Bos taurus
[12] = tested on: A549; experiment: Antiinvasive activity in human A549 cells at 0.1 uM preincubated for 6 hrs followed by cell seeding on the inserts to reach confluence for 12 hrs measured after 24 hrs by trypan blue staining-based bright-field light microscopic analysis relative to control; assay type: functional
Summary of the method: (§3)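 A549 cells pretreated with compound for 6 h, seeded on fibronectin-coated 8 µm pore invasion inserts to reach confluence over 12 h, then cultured another 24 h with drug. Cells fixed in 4% formaldehyde, non-invading cells swabbed off, invaders stained with 0.08% trypan blue for 15 min. Five random bright-field views counted; mean ± SEM of five experiments versus control.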

[13] = tested on: A549; experiment: Antiinvasive activity in human A549 cells at 1 uM preincubated for 6 hrs followed by cell seeding on the inserts to reach confluence for 12 hrs measured after 24 hrs by trypan blue staining-based bright-field light microscopic analysis relative to control; assay type: functional; summary of the method: as §3
[14] = tested on: K562; experiment: Induction of apoptosis in human K562 cells assessed as early apoptotic cells at 0.01 uM after 48 hrs by Annexin V-FITC/propidium iodide based flow cytometric analysis (reference value: 4.68%); assay type: functional
[15] = tested on: K562; experiment: Induction of apoptosis in human K562 cells assessed as late apoptotic cells at 0.01 uM after 48 hrs by Annexin V-FITC/propidium iodide based flow cytometric analysis (reference value: 2.49%); assay type: functional
[16] = tested on: K562; experiment: Induction of apoptosis in human K562 cells assessed as necrotic cells at 0.01 uM after 48 hrs by Annexin V-FITC/propidium iodide based flow cytometric analysis (reference value: 0.22%); assay type: functional
[17] = tested on: K562; experiment: Induction of apoptosis in human K562 cells assessed as early apoptotic cells at 0.1 uM after 48 hrs by Annexin V-FITC/propidium iodide based flow cytometric analysis (reference value: 4.68%); assay type: functional
[18] = tested on: K562; experiment: Induction of apoptosis in human K562 cells assessed as late apoptotic cells at 0.1 uM after 48 hrs by Annexin V-FITC/propidium iodide based flow cytometric analysis (reference value: 2.49%); assay type: functional
[19] = tested on: K562; experiment: Induction of apoptosis in human K562 cells assessed as necrotic cells at 0.1 uM after 48 hrs by Annexin V-FITC/propidium iodide based flow cytometric analysis (reference value: 0.22%); assay type: functional
[20] = tested on: K562; experiment: Induction of apoptosis in human K562 cells assessed as early apoptotic cells at 1 uM after 48 hrs by Annexin V-FITC/propidium iodide based flow cytometric analysis (reference value: 4.68%); assay type: functional
[21] = tested on: K562; experiment: Induction of apoptosis in human K562 cells assessed as late apoptotic cells at 1 uM after 48 hrs by Annexin V-FITC/propidium iodide based flow cytometric analysis (reference value: 2.49%); assay type: functional
[22] = tested on: K562; experiment: Induction of apoptosis in human K562 cells assessed as necrotic cells at 1 uM after 48 hrs by Annexin V-FITC/propidium iodide based flow cytometric analysis (reference value: 0.22%); assay type: functional
[23] = tested on: K562; experiment: Induction of apoptosis in human K562 cells after 48 hrs by Annexin V-FITC/propidium iodide based flow cytometric analysis; assay type: functional, cell-based
[24] = biological target: Proto-oncogene tyrosine-protein kinase Src (Homo sapiens) (UniProt P12931); experiment: Inhibition of SRC (unknown origin) at 1 uM after 15 mins by luminescence assay relative to control; summary of the method: as §1
[25] = tested on: Calf thymus DNA; experiment: Binding affinity to calf thymus DNA by UV-visible absorption spectral analysis; assay type: nucleic-acid assay; details: Bos taurus

Sequence of Epidermal growth factor receptor (Homo sapiens) (P00533 whole entry): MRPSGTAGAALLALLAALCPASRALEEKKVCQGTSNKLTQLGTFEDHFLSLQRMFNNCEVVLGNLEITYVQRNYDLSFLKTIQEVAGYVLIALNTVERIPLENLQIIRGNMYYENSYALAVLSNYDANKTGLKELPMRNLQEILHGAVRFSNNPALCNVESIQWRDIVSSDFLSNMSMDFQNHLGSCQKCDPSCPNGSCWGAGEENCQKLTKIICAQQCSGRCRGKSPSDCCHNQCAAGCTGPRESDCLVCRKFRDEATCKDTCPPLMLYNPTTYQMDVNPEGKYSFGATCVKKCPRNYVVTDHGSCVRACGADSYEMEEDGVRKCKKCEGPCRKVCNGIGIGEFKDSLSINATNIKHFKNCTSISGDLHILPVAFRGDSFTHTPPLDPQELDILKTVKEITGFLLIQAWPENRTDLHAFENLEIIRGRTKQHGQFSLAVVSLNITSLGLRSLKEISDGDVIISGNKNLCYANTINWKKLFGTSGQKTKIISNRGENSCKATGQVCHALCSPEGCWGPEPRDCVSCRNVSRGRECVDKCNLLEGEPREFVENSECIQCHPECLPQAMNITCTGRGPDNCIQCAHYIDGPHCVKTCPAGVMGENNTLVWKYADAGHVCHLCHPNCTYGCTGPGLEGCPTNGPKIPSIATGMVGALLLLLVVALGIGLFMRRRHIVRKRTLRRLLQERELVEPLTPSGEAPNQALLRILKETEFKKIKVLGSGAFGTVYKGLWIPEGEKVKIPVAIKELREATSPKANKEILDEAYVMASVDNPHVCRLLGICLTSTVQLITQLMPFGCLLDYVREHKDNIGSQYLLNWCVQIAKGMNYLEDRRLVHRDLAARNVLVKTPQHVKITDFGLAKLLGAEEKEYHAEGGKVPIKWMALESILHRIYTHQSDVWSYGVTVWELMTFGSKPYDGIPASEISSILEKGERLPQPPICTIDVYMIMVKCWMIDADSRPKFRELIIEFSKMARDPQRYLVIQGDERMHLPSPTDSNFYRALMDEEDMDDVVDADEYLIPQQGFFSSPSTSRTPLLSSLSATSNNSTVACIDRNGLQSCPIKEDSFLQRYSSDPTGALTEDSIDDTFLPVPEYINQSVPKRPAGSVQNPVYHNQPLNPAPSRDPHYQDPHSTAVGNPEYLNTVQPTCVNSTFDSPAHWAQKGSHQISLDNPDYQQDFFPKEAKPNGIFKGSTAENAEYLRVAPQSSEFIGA
Sequence of Proto-oncogene tyrosine-protein kinase Src (Homo sapiens) (P12931 2-536 limits assumed): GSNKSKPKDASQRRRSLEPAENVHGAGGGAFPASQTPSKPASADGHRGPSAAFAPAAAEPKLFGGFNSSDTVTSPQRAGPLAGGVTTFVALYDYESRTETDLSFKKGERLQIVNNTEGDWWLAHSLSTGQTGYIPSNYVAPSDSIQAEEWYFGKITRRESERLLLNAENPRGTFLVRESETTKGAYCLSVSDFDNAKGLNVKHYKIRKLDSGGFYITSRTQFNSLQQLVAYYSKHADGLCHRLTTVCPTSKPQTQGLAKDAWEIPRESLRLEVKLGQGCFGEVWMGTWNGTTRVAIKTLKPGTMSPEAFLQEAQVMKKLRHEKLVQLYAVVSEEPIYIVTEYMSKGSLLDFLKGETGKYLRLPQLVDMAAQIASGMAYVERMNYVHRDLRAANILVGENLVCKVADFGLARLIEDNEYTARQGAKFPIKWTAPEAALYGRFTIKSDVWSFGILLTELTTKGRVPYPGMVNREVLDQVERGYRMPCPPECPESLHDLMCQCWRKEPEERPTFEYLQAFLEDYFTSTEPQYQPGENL

For `COc1cccc(C(=O)Nc2cccc(Nc3ncnc4c3Cc3ccccc3N4)c2)c1`, the IC50 [1] was 3.08 µM, the IC50 [2] was 13.5 µM and the inhibition [3] was 31.9%.

With `COc1cccc(C(=O)Nc2ccc(Nc3ncnc4c3Cc3ccccc3N4)cc2)c1` the IC50 [1] was 2.16 µM, the IC50 [2] was 14.1 µM and the inhibition [3] was 35.4%.

`O=C(Nc1cccc(Nc2ncnc3c2Cc2ccccc2N3)c1)c1cccc(Cl)c1` was tested, and the IC50 [1] was 1.21 µM, the IC50 [2] was 12.3 µM and the inhibition [3] was 30.2%.

Work on `Cc1cccc(NC(=O)Nc2ccc(Nc3ncnc4c3Cc3ccccc3N4)cc2)c1` yielded an IC50 [1] of 6.97 µM, an IC50 [2] of over 25 µM and an inhibition [3] of 65.4%.

`Cc1ccc(NC(=O)c2ccc(CN3CCN(C)CC3)cc2)cc1Nc1nccc(-c2cccnc2)n1` [IMATINIB] was tested, and the IC50 [2] was 4.56 µM.

Molecule `O=C(Nc1ccc(Nc2ncnc3c2Cc2ccccc2N3)cc1)Nc1cccc(Cl)c1` has an IC50 [1] of 3.08 µM, an IC50 [2] of 17.9 µM and an inhibition [3] of 42.1%.

Work on `O=C(Nc1cccc(Nc2ncnc3c2Cc2ccccc2N3)c1)c1cccc(C(F)(F)F)c1` yielded an IC50 [1] of 1.89 µM, an IC50 [2] of 9.58 µM and an inhibition [3] of 16.3%.

For `O=C(Nc1ccc(Nc2ncnc3c2Cc2ccccc2N3)cc1)c1cccc(C(F)(F)F)c1`, the IC50 [1] was 1.32 µM, the IC50 [2] was 12.2 µM and the inhibition [3] was 95.4%. The inhibition [4] was 52.4%.

With `O=C(Nc1cccc(Nc2ncnc3c2Cc2ccccc2N3)c1)c1ccccc1` the IC50 [1] was 3.11 µM, the IC50 [2] was 18.3 µM and the inhibition [3] was 30.7%.

`O=C(Nc1ccc(Nc2ncnc3c2Cc2ccccc2N3)cc1)c1cccc(Cl)c1` showed an IC50 [1] of 0.41 µM, an IC50 [2] of 20.7 µM and an inhibition [3] of 30.9%.

`O=C(Nc1cccc(Nc2ncnc3c2Cc2ccccc2N3)c1)c1cccc(F)c1` showed an IC50 [1] of 0.72 µM, an IC50 [2] of 9.05 µM and an inhibition [3] of 24.5%.

For `COc1ccc2c(Nc3ccc(NC(=O)Nc4ccccc4)cc3)c3ccccc3nc2c1`, the IC50 [2] was 9.03 µM and the inhibition [3] was 21.4%.

`Cc1cccc(C(=O)Nc2ccc(Nc3ncnc4c3Cc3ccccc3N4)cc2)c1` was tested, and the IC50 [1] was 3.62 µM, the IC50 [2] was 24.8 µM and the inhibition [3] was 51.1%.

`O=C(Nc1ccc(Nc2ncnc3c2Cc2ccccc2N3)cc1)c1ccccc1` gave an IC50 [1] of 2.52 µM, an IC50 [2] of 14.3 µM and an inhibition [3] of 12.6%.

`O=C(Nc1ccc(Nc2ncnc3c2Cc2ccccc2N3)cc1)Nc1cccc(F)c1` was tested, and the IC50 [1] was 3.14 µM, the IC50 [2] was 6.82 µM and the inhibition [3] was 55.4%.

`O=C(Nc1ccc(Nc2ncnc3c2Cc2ccccc2N3)cc1)Nc1cccc(C(F)(F)F)c1` gave an IC50 [1] of 3.35 µM, an IC50 [2] of 9.26 µM and an inhibition [3] of 35.4%.

`O=C(Nc1ccc(Nc2ncnc3c2Cc2ccccc2N3)cc1)c1cccc(F)c1` showed an IC50 [1] of 0.22 µM, an IC50 [2] of 0.253 µM and an inhibition [3] of 33.1 to 33.5%. The Activity [5] was “Dose-dependent effect”, the inhibition [6] was “Dose-dependent effect” and the Activity [7] was “Dose-dependent effect”. The inhibition [8] was “Dose-dependent effect”, the Activity [9] was 3.03% and the Activity [10] was 3.11%. For the same molecule, the K [11] was 973 M⁻¹, the inhibition at 0.1 µM [12] was 52.5% and the inhibition at 1 µM [13] was 82.8%. The Activity [14] was 11.14%, the Activity [15] was 3.06% and the Activity [16] was 0.17%. For the same molecule, the Activity [17] was 18.82%, the Activity [18] was 27.11% and the Activity [19] was 1.06%. It also gave an Activity [20] of 4.19%, an Activity [21] of 45.15% and an Activity [22] of 0.77%. The Activity [23] was “Dose-dependent effect”, the inhibition [24] was 72.1% and the Kb [25] was 4.16 ×10³ /M.

`COc1cccc(NC(=O)Nc2ccc(Nc3ncnc4c3Cc3ccccc3N4)cc2)c1` was tested, and the IC50 [1] was 3.62 µM, the IC50 [2] was 13.4 µM and the inhibition [3] was 24.9%.

For `Cc1cccc(C(=O)Nc2cccc(Nc3ncnc4c3Cc3ccccc3N4)c2)c1`, the IC50 [1] was 4.9 µM, the IC50 [2] was over 25 µM and the inhibition [3] was 53%.

In the case of `O=C(Nc1ccccc1)Nc1ccc(Nc2ncnc3c2Cc2ccccc2N3)cc1`, the IC50 [1] is reported as 5.08 µM, the IC50 [2] is reported as 18 µM and the inhibition [3] is reported as 32%.
